From ChEMBL document CHEMBL3091335, “Design and synthesis of potent and selective P2X₃ receptor antagonists derived from PPADS as potential pain modulators” (Eur J Med Chem, 2013) come the findings set out here.

The target of assay [1] is T1, P2X purinoceptor 1 (Mus musculus) (UniProt P51576).
T1 sequence (whole entry): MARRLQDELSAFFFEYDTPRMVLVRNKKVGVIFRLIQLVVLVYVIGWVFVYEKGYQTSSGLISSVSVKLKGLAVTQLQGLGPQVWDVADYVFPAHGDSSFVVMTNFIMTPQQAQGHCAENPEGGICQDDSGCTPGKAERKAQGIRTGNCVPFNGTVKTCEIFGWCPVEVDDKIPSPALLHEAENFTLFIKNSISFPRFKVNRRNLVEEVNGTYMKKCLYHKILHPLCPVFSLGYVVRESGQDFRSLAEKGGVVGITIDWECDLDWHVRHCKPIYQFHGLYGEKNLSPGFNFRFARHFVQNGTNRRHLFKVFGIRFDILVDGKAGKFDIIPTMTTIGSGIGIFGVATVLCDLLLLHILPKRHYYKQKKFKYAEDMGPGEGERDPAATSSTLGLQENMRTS
The experiment in a line: Antagonist activity at recombinant mouse P2X1 receptor expressed in Xenopus oocytes assessed as inhibition of ATP-induced ion current at 10 uM preincubated for 20 mins followed by ATP addition by two-electrode voltage clamp assay relative to control. Format: cell-based. The method in brief: (§1)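 Defolliculated Xenopus oocytes were injected with mP2X1 or hP2X3 cRNA (40 nL), held 24 h at 18 °C in Barth's solution, then stored at 4 °C for up to 12 days. Two-electrode voltage clamp was run at Vh −70 mV in HEPES/BaCl2 buffer at pH 7.5. ATP was superfused for 60–120 s with 20 min washout. Currents were normalized to the ATP response, giving % inhibition or IC50 from inhibition curves; mean ± SEM, n≥3.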

The target in assay [2] is T2, P2X purinoceptor 7 (Homo sapiens) (UniProt Q99572).
T2 sequence (whole entry): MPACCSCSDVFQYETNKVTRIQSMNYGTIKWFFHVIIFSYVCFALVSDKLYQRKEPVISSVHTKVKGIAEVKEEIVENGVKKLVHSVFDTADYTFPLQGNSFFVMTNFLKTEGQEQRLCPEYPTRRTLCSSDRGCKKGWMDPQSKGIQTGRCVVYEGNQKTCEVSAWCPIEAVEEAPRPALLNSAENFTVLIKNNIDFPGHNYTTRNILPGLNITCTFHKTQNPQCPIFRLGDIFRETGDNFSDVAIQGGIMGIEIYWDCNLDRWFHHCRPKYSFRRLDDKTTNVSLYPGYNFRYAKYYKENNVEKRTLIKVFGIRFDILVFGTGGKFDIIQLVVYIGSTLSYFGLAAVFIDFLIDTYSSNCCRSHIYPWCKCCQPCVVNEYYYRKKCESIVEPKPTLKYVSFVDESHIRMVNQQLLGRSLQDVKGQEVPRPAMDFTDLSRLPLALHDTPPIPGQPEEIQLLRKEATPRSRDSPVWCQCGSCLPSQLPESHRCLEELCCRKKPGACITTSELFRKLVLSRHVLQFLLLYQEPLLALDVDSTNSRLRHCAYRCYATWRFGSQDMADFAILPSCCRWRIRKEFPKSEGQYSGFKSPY
Nature of the assay: Antagonist activity at human P2X7 receptor expressed in HEK293 cells assessed as inhibition of BzATP-induced accumulation of ethidium+ at 10 uM after 120 mins by fluorescence assay relative to control. Format: cell-based. The method in brief:
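HEK293 cells expressing hP2X7 were grown in DMEM with 10% FBS at 37 °C under 5% CO2, harvested with trypsin/EDTA and resuspended at 2.5 × 10⁶ cells/mL in KCl/glucose/EDTA/HEPES buffer (pH 7.4) with ethidium bromide. Cells were plated at 2 × 10⁵ cells/well with BzATP and incubated at 37 °C for 120 min. Fluorescence was read at ex 530/em 590 nm; mean ± SEM, n≥3.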

The target of assay [3] is T3, P2X purinoceptor 3 (Homo sapiens, UniProt P56373).
T3 sequence (P56373 whole entry): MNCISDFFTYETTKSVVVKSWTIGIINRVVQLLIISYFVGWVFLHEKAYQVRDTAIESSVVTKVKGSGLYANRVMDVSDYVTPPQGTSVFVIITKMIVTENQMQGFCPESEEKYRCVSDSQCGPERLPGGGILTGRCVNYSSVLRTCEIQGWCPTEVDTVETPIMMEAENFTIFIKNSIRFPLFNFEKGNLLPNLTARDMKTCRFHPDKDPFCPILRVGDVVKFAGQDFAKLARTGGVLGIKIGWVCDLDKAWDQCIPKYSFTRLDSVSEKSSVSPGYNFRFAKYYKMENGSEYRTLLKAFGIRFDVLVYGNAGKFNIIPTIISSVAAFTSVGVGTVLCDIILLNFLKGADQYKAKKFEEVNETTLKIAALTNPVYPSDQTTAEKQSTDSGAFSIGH
The experiment in a line: Antagonist activity at recombinant human P2X3 receptor expressed in Xenopus oocytes assessed as inhibition of ATP-induced ion current preincubated for 20 mins followed by ATP addition by two-electrode voltage clamp assay. Format: cell-based. The method in brief: as §1

The target of assay [4] is T4, P2X purinoceptor 3 (Homo sapiens) (UniProt P56373).
T4 sequence (whole entry): T3 sequence (P56373 whole entry)
Nature of the assay: Antagonist activity at recombinant human P2X3 receptor expressed in Xenopus oocytes assessed as inhibition of ATP-induced ion current at 10 uM preincubated for 20 mins followed by ATP addition by two-electrode voltage clamp assay relative to control. The format is cell-based. Summed up:
as §1

For assay [5], the target named is T5, P2X purinoceptor 1 (Mus musculus, UniProt P51576).
T5 sequence (P51576 whole entry): T1 sequence (whole entry)
Nature of the assay: Antagonist activity at recombinant mouse P2X1 receptor expressed in Xenopus oocytes assessed as inhibition of ATP-induced ion current preincubated for 20 mins followed by ATP addition by two-electrode voltage clamp assay. The format is cell-based. The method in brief:
as §1

Assay [6] is described as follows: Antinociceptive activity in rat spinal dorsal horn assessed as inhibition of electrically-stimulated long term potentiation at 20 uM by Di-4-ANEPPS dye-based assay relative to control. The following applies: Dorsal horn of spinal cord. The format is functional. Summed up: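 Ex vivo rat spinal cord slices (0.5 mm) loaded with voltage-sensitive dye Di-4-ANEPPS; optical signal in dorsal horn monitored before and after LTP induction by 2 Hz electrical stimulation (0.5 msec pulse) for 2 min. Expressed as % inhibition of LTP with compound treatment; means ± SD of 4 samples; pregabalin positive control.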

Activity calls are given as the source filed them. The rule behind the calls is not given here.

As for `Cc1nc(Cc2cccc(Oc3ccccc3)c2)c2c(c1O)C(O)OC2=O` (stereo not drawn), the inhibition in assay [1] is 45%; in assay [2], 27.1%. The IC50 in assay [3] came out at 652 nM.
Taken in the same sequence, the figures for `Cc1nc(Cc2cccc(Oc3ccccc3)c2)c(CCC(=O)O)c(C=O)c1O` were 23%, 10.2% and 366 nM.
For `COc1cccc(CCc2nc(C)c(O)c(C(=O)O)c2C(=O)O)c1`, the figures for the inhibition in assay [1] and in assay [4] were 52.4% and 45.5%, respectively. Besides, the inhibition entry in assay [2] was “inactive”.
Take `Cc1nc(CCc2ccccc2)c(C(=O)O)c(C(=O)O)c1O`: the figures for the IC50 in assay [5] and in assay [3] were 645 nM and 797 nM, respectively. In addition, the inhibition entry in assay [2] was “inactive”.
Turning to `Cc1nc(Cc2cccc3ccccc23)c(/C=C/C(=O)O)c(C=O)c1O`, the inhibition in assay [1] was found to be 22%; in assay [2] it was 48.4%. The concentration for half-maximal inhibition (IC50) in assay [3] was 145 nM.
`Cc1nc(Cc2cccc(Oc3ccccc3)c2)c(/C=C/C(=O)O)c(C(=O)O)c1O`: the inhibition in assay [1] amounted to 33.7%. Also, the inhibition entry in assay [2] was “inactive”. The IC50 in assay [3] was 377 nM.
`Cc1nc(CC(c2ccccc2)c2ccccc2)c(C(=O)O)c(C(=O)O)c1O`: the inhibition in assay [1] was 42%. The inhibition result in assay [2] was “inactive”. Besides, in assay [3], the IC50 came out at 824 nM.
Take `Cc1nc(Cc2cccc3ccccc23)c(CCC(=O)O)c(C=O)c1O`: the inhibition in assay [2] came out at 43.4%. Moreover, the IC50 in assay [3] came out at 636 nM.
Consider `Cc1nc(COCc2ccccc2)c(C(=O)O)c(C(=O)O)c1O`, for which, in assay [4], the inhibition was 23.1%. The inhibition result in assay [2] is “inactive”.
With `Cc1nc(Cc2ccccc2Oc2ccccc2)c(C(=O)O)c(C(=O)O)c1O`, in assay [1], the inhibition was 49.6%. In addition, the inhibition result in assay [2] was “inactive”. In addition, the IC50 in assay [3] was determined as 2930 nM.
Turning to `COc1ccccc1CCc1nc(C)c(O)c(C(C)=O)c1C(=O)O`, the values for the inhibition in assay [1] and in assay [4] were 11.4% and 6.3%, respectively. The inhibition entry in assay [2] was “inactive”.
With `Cc1nc(Cc2cccc3ccccc23)c(C(=O)O)c(C(=O)O)c1O`, the inhibition in assay [1] is 48.7%. Besides, in assay [2], the inhibition result was “inactive”. In addition, the IC50 in assay [3] is 1250 nM.
Turning to `Cc1nc(Cc2cccc3ccccc23)c2c(c1O)C(O)OC2=O` (stereo not drawn), the inhibition in assay [2] came to 14.8%. In assay [3], the IC50 amounted to 856 nM.
In the case of `CC(=O)c1c(O)c(C)nc(Cc2ccccc2)c1C(=O)O`, the inhibition was 44.2% in assay [1] and 18.3% in assay [4]. Moreover, in assay [2], the inhibition entry was “inactive”.
As to `CC(=O)c1c(O)c(C)nc(CCc2ccccc2)c1C(=O)O`, the inhibition in assay [1] turned out to be 47.9%; in assay [4], 37.3%. Moreover, the inhibition result in assay [2] was “inactive”.
In the case of `COc1ccc(CCc2nc(C)c(O)c(C(C)=O)c2C(=O)O)cc1`, the figures for the inhibition in assay [1] and in assay [4] were 52% and 42.2%, respectively. The inhibition result in assay [2] is “inactive”.
As to `Cc1nc(NC(=O)c2cccc(Oc3ccccc3)c2)c(C(=O)O)c(C(=O)O)c1O`, the inhibition entry in assay [2] was “inactive”. Also, in assay [3], the IC50 worked out at 928 nM.
In the case of `COc1ccccc1CCc1nc(C)c(O)c(C(=O)O)c1C(=O)O`, the inhibition in assay [1] turned out to be 49.8%; in assay [4], 34.5%. Further, the inhibition entry in assay [2] was “inactive”.
Regarding `CC(=O)c1c(O)c(C)nc(/C=C/c2ccccc2)c1C(=O)O`, the inhibition stood at 52.4% in assay [1] and 27.4% in assay [4]. Besides, the inhibition entry in assay [2] is “inactive”.
Turning to `Cc1cc(C(=O)O)c(C(=O)O)c(NC(=O)c2ccccc2)n1`, the inhibition entry in assay [4] and in assay [2] was “inactive” in each case.
In the case of `Cc1nc(CCc2cccc(Oc3ccccc3)c2)c(C(=O)O)c(C(=O)O)c1O`, in assay [1], the inhibition was 38.3%. Further, the inhibition entry in assay [2] is “inactive”. Further, the IC50 in assay [3] came out at 587 nM.
Consider `Cc1nc(/C=C/c2ccccc2)c(C(=O)O)c(C(=O)O)c1O`, for which the IC50 is 768 nM in assay [5] and 920 nM in assay [3]. Also, the inhibition entry in assay [2] was “inactive”.
For the compound `Cc1nc(Cc2cccc(Oc3ccccc3)c2)c(CCC(=O)O)c(C(=O)O)c1O`, the inhibition in assay [1] was determined as 31.7%. Further, in assay [2], the inhibition result is “inactive”. Also, the IC50 in assay [3] stood at 638 nM.
As to `Cc1nc(NC(=O)c2ccccc2)c(C(=O)O)c(C(=O)O)c1O`, in assay [2], the inhibition entry is “inactive”. For the same compound, in assay [3], the IC50 stood at 723 nM.
`COc1cccc(CCc2nc(C)c(O)c(C(C)=O)c2C(=O)O)c1`: the inhibition in assay [1] turned out to be 29.9%; in assay [4], 15.8%. In assay [2], the inhibition entry was “inactive”.
As to `COc1ccc(CCc2nc(C)c(O)c(C(=O)O)c2C(=O)O)cc1`, the IC50 was found to be 446 nM in assay [5] and 460 nM in assay [3]. Further, the inhibition result in assay [2] is “inactive”.
Take `Cc1nc(Cc2cccc(Oc3ccccc3)c2)c(C(=O)O)c(C(=O)O)c1O`: in assay [1], the inhibition worked out at 41.8%. Besides, in assay [2], the inhibition result was “inactive”. Moreover, the IC50 in assay [3] was found to be 474 nM.
Regarding `Cc1nc(CCc2ccc(C(=O)O)cc2)c(C(=O)O)c(C(=O)O)c1O`, the values for the IC50 in assay [5] and in assay [3] were 267 nM and 458 nM, respectively. In addition, the inhibition result in assay [2] was “inactive”.
Consider `Cc1nc(-c2cccc(Oc3ccccc3)c2)c(C(=O)O)c(C(=O)O)c1O`, for which, in assay [1], the inhibition turned out to be 49.7%. Moreover, in assay [2], the inhibition result is “inactive”. Besides, the IC50 in assay [3] is 3300 nM.
Consider `CC(C)C[C@H](CN)CC(=O)O` [PREGABALIN], for which the inhibition at 20 µM in assay [6] worked out at 31%.
As to `Cc1nc(Cc2ccc(Oc3ccccc3)cc2)c(C(=O)O)c(C(=O)O)c1O`, the inhibition in assay [1] is 40%. For the same compound, in assay [2], the inhibition entry was “inactive”. For the same compound, in assay [3], the 50% inhibitory concentration (IC50) was 1050 nM.
In the case of `Cc1nc(Cc2ccccc2)c(C(=O)O)c(C(=O)O)c1O`, the results for the inhibition in assay [1] and in assay [4] were 54.2% and 31.4%, respectively. Also, the inhibition result in assay [2] is “inactive”.
